Assays:
[1] = target: Tubulin; experiment: Inhibition of tubulin polymerization (unknown origin) incubated for 15 mins followed by GTP addition and measured for 20 mins by spectrophotometry; format: protein-complex assay, Homo sapiens
Outline: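 Tubulin assembly assay with tubulin at 10 µM. IC50 for inhibition of polymerization; run in duplicate or triplicate.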

[2] = tested on: MCF7; experiment: Cytotoxicity against human MCF7 cells assessed as reduction in cell growth incubated for 96 hrs by MTT assay; format: functional, cell-based; conditions: MCF7, 96 h
Outline: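 Growth inhibition of human breast carcinoma cells, reported as IC50; run in duplicate or triplicate.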

[3] = target: Tubulin (Homo sapiens) (UniProt P68371+Q9H4B7+P0DPH7+P68366+Q13509+Q71U36+P04350+Q3ZCM7+P07437+P68363+Q9BQE3+Q6PEY2+Q13885+Q9BVA1+Q9BUF5); experiment: Inhibition of [3H]colchicine binding to tubulin (unknown origin) at 5 uM incubated for 10 mins by DEAE-cellulose filter method relative to control; format: protein-complex assay

Row | Structure (SMILES) | IC50 [1] [nM] | IC50 [2] [nM] | inhibition [3] [%]
1 | COc1cc(C(=O)c2cn(-c3cccc(C)c3)cc2-c2ccccc2[N+](=O)[O-])cc(OC)c1OC | 1200 | 220 | 41
2 | COc1cc(C(=O)c2cn(-c3ccccc3)cc2-c2ccccc2Br)cc(OC)c1OC | 670 | 190 | 39
3 | COc1cc(C(=O)c2cn(-c3ccc(C)cc3)cc2-c2cccc(N)c2)cc(OC)c1OC | 420 | 53 | 88
4 | COc1cc(C(=O)c2cn(-c3ccccc3)cc2-c2cccc(Cl)c2)cc(OC)c1OC | 2300 | 540 | 7.5
5 | COc1cc(C(=O)c2cn(-c3ccc(F)cc3)cc2-c2ccc([N+](=O)[O-])cc2)cc(OC)c1OC | > 20000 | 240 | 0
6 | COc1cc(C(=O)c2cn(-c3ccc(C)cc3)cc2-c2ccccc2Cl)cc(OC)c1OC | 480 | 180 | 70
7 | COc1cc(C(=O)c2cn(-c3ccc(N)cc3)cc2-c2ccccc2Cl)cc(OC)c1OC | 710 | 83 | 65
8 | COc1cc(C(=O)c2cn(-c3ccc(F)cc3)cc2-c2ccccc2[N+](=O)[O-])cc(OC)c1OC | 680 | 38 | 46
9 | COc1cc(C(=O)c2cn(-c3cccc(Cl)c3)cc2-c2ccccc2)cc(OC)c1OC | 2100 | 150 | 37
10 | COc1cc(C(=O)c2cn(-c3ccccc3)cc2-c2ccccc2[N+](=O)[O-])cc(OC)c1OC | 730 | 49 | 61
11 | COc1cc(C(=O)c2cn(-c3ccccc3)cc2-c2ccc(N)cc2)cc(OC)c1OC | 1200 | 9 | 
12 | COc1cc(C(=O)c2cn(-c3ccccc3)cc2-c2ccc([N+](=O)[O-])cc2)cc(OC)c1OC | > 20000 | 590 | 
13 | COc1cc(C(=O)c2cn(-c3cc(OC)c(OC)c(OC)c3)cc2-c2ccccc2)cc(OC)c1OC | > 20000 | > 5000 | 6.5
14 | COc1cc(C(=O)c2cn(-c3cccc(Br)c3)cc2-c2ccccc2)cc(OC)c1OC | 1900 | 78 | 23
15 | COc1cc(C(=O)c2cn(-c3cccc(C)c3)cc2-c2cccc([N+](=O)[O-])c2)cc(OC)c1OC | > 20000 | 880 | 4.2
16 | COc1cc(C(=O)c2cn(-c3cccc(C)c3)cc2-c2ccc(N)cc2)cc(OC)c1OC | 330 | 18 | 88
17 | COc1ccc(-c2cn(-c3ccccc3)cc2C(=O)c2cc(OC)c(OC)c(OC)c2)cc1 | 480 | 70 | 42
18 | COc1cc(C(=O)c2cn(-c3cccc(C)c3)cc2-c2ccccc2F)cc(OC)c1OC | 790 | 190 | 57
19 | COc1cc(C(=O)c2cn(-c3cccc(N)c3)cc2-c2ccccc2Cl)cc(OC)c1OC | 630 | 40 | 79
20 | COc1cc(C(=O)c2cn(-c3ccccc3)cc2-c2ccccc2C)cc(OC)c1OC | 790 | 190 | 18
21 | COc1cc(C(=O)c2cn(-c3cccc(F)c3)cc2-c2ccccc2[N+](=O)[O-])cc(OC)c1OC | 1100 | 190 | 41
22 | COc1cccc(-c2cn(-c3ccccc3)cc2C(=O)c2cc(OC)c(OC)c(OC)c2)c1 | 450 | 180 | 27
23 | COc1cc(C(=O)c2cn(-c3ccccc3Cl)cc2-c2ccccc2)cc(OC)c1OC | > 20000 | 1800 | 

Row | Structure (SMILES) | IC50 [1] [nM] | IC50 [2] [nM] | inhibition [3] [%]
24 | COc1cc(C(=O)c2cn(-c3ccc(Br)cc3)cc2-c2ccccc2)cc(OC)c1OC | 660 | 20 | 78
25 | COc1cc(C(=O)c2cn(-c3ccc(C)cc3)cc2-c2cccc([N+](=O)[O-])c2)cc(OC)c1OC | 710 | 210 | 36
26 | COc1cc(C(=O)c2cn(-c3ccc(C)cc3)cc2-c2ccc([N+](=O)[O-])cc2)cc(OC)c1OC | 650 | 200 | 34
27 | COc1ccccc1-c1cn(-c2ccccc2)cc1C(=O)c1cc(OC)c(OC)c(OC)c1 | 550 | 190 | 31
28 | COc1ccc(Br)cc1-c1cn(-c2ccccc2)cc1C(=O)c1cc(OC)c(OC)c(OC)c1 | > 20000 | 2200 | 
29 | COc1cc(C(=O)c2cn(-c3ccc(C)cc3)cc2-c2ccccc2[N+](=O)[O-])cc(OC)c1OC | 610 | 65 | 71
30 | COc1cc(C(=O)c2cn(-c3ccccc3)cc2-c2cccc(Br)c2)cc(OC)c1OC | > 20000 | 950 | 
31 | COc1cc(C(=O)c2cn(-c3ccc(Cl)cc3)cc2-c2ccccc2)cc(OC)c1OC | 1700 | 140 | 42
32 | COc1cc(C(=O)c2cn(-c3ccc(N)cc3)cc2-c2cccc([N+](=O)[O-])c2)cc(OC)c1OC | 3800 | 260 | 18
33 | COc1cc(C(=O)c2cn(-c3ccccc3[N+](=O)[O-])cc2-c2ccccc2)cc(OC)c1OC | > 20000 | 5000 | 
34 | COc1ccccc1-n1cc(C(=O)c2cc(OC)c(OC)c(OC)c2)c(-c2ccccc2)c1 | 1300 | 150 | 22
35 | COc1cc(C(=O)c2cn(-c3ccccc3C)cc2-c2ccccc2)cc(OC)c1OC | > 20000 | 2200 | 
36 | COc1cc(C(=O)c2cn(-c3ccccc3)cc2-c2ccccc2Cl)cc(OC)c1OC | 630 | 76 | 50
37 | COc1cc(C(=O)c2cn(-c3cccc(C)c3)cc2-c2ccc([N+](=O)[O-])cc2)cc(OC)c1OC | > 20000 | 780 | 10
38 | COc1cc(C(=O)c2cn(-c3cccc(N)c3)cc2-c2cccc(N)c2)cc(OC)c1OC | 880 | 60 | 70
39 | COc1cc(C(=O)c2cn(-c3ccccc3)cc2-c2c(F)cc(F)cc2F)cc(OC)c1OC | 510 | 180 | 27
40 | COc1cc(C(=O)c2cn(-c3ccc(F)cc3)cc2-c2ccccc2Cl)cc(OC)c1OC | 510 | 83 | 65
41 | COc1cc(C(=O)c2cn(-c3ccc(F)cc3)cc2-c2cccc([N+](=O)[O-])c2)cc(OC)c1OC | > 20000 | 440 | 11
42 | COc1cc(C(=O)c2cn(-c3cccc([N+](=O)[O-])c3)cc2-c2ccccc2)cc(OC)c1OC | > 20000 | 550 | 12
43 | COc1cc(C(=O)c2cn(-c3ccc(F)cc3)cc2-c2ccccc2F)cc(OC)c1OC | 660 | 39 | 68
44 | COc1cc(C(=O)c2cn(-c3cccc(C)c3)cc2-c2ccccc2Cl)cc(OC)c1OC | 710 | 420 | 39
45 | COc1cc(C(=O)c2cn(-c3ccccc3N)cc2-c2ccccc2)cc(OC)c1OC | > 20000 | 3800 | 
46 | COc1cc(C(=O)c2cn(-c3ccccc3)cc2/C=C/c2ccccc2)cc(OC)c1OC | > 20000 | 2200 | 

Reference: ChEMBL document CHEMBL4312029, “Structure-activity relationship studies and in vitro and in vivo anticancer activity of novel 3-aroyl-1,4-diarylpyrroles against solid tumors and hematological malignancies” (Eur J Med Chem, 2020)
